Assay results as given in ChEMBL document CHEMBL4513216, “Probing the Open Global Health Chemical Diversity Library for Multistage-Active Starting Points for Next-Generation Antimalarials” (ACS Infect Dis, 2020).

Assay: Toxicity liver stage against HepG2, at 10uM
Format: cell-based
Set-up: test concentration 10 uM, cell line HepG2-A16-CD81EGFP
Settings: human, HepG2-A16-CD81EGFP cells; read-out: INHIBITION
How it was run: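 Uninfected HepG2-A16-CD81EGFP cells, 3 × 10^3 per well, 1536-well, plated on prespotted compound at 10 μM final, parasite-free screening media added to match infected plates; puromycin 10 μM positive, DMSO 0.5% negative; run in parallel with 48 h PbLuc assay at 37 °C, 5% CO2; viability by CellTiter-Glo luminescence, normalized to controls.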

| Compound | cytotoxicity at 10 µM |
| --- | --- |
| c1cc(-c2c[nH]c([C@@H]3COCCN3C3CCOCC3)n2)ccn1 | -0.113% |
| CC(C)(C)CC(=O)NC[C@H]1OC[C@@H](NC2CCC(F)(F)CC2)[C@@H]1O | -1.23% |
| CNc1c(NCc2ccco2)c(=O)c1=O | -10.6% |
| CCCc1nc(N2CCN(CC)CC2)c2c(n1)c(C)nn2CC | -9.41% |
| CN(C)c1cc(C2CCCN2)ccn1 (centres undefined) | 5.8% |
| O=C(c1ccncc1)N1CCC(Cc2cnc3[nH]ccc3c2)CC1 | -1.86% |
| Cc1ccccc1CNC(=O)c1ccccc1-n1cnc(CN)c1 | -7.22% |
| Cc1cn[nH]c1C1CCCCN1C(=O)CCc1c(C)n[nH]c1C (centres undefined) | -10.5% |
| CCOCCC(=O)Nc1cccc(Cl)c1COC | -3.81% |
| CC(Nc1cccc(F)c1C#N)c1cccc(S(N)(=O)=O)c1 (centres undefined) | 12.8% |
| CN(Cc1ccccn1)C(=O)C(c1ccccc1)N1CCSCC1 (centres undefined) | -9.71% |
| COc1c(CNC(C)c2sc(C)nc2C)c(C(C)C)nn1C (centres undefined) | 7.97% |
| Cc1cnc(C(=O)N2CCOCC2C)cn1 (centres undefined) | -3.83% |
| COc1ncc(NCc2cccc(C#N)c2)cc1C(N)=O | 5.85% |
| CCN(C(=O)CS(=O)(=O)c1cc(OC)c(OC)cc1C)C1CC1 | -3.91% |
| O=C(Cc1cccnc1)NCCS(=O)(=O)c1ccccc1F | 6.72% |
| COc1ccc(NC(=O)NCC(C)N2CCc3ccccc32)cc1 (centres undefined) | -2.42% |
| CCNC(=O)NC(C)c1nc(-c2ccc(Br)cc2)no1 (centres undefined) | 14.7% |
| CCc1csc(C2CCCN(C(=O)CCn3cc(C)cn3)C2)n1 (centres undefined) | 1.82% |
| CC(C(=O)N(C)C)N1CCCN(C(=O)Oc2ccccc2)CC1 (centres undefined) | -0.37% |
| O=C(CCCn1cncn1)N1CCCCC1c1nccs1 (centres undefined) | 8.6% |

| Compound | cytotoxicity at 10 µM |
| --- | --- |
| CN(C(=O)CN1CCC(c2cc3ccccc3[nH]2)CC1)C1CC1 | 1.95% |
| CNS(=O)(=O)CC(=O)NC(C)Cc1ccccc1Br (centres undefined) | 13.7% |
| CN(Cc1nccn1C)C(CO)c1cccc(Br)c1 (centres undefined) | -1.29% |
| Cc1cnc(CCN(C)C(=O)c2cccc(N(C)C)c2)s1 | 2.05% |
| N#Cc1c(F)cccc1N1CCN(S(=O)(=O)c2cccs2)CC1 | 14.2% |
| CS(=O)(=O)c1ccc(CNCC2CCN(CCO)CC2)cc1 | -18.8% |
| COCCCNc1nc(CNC(C)=O)cc(-c2ccco2)n1 | -5.52% |
| CC(C)[C@H](NS(C)(=O)=O)C(=O)NCc1cc(-c2ccccc2)n[nH]1 | -8.94% |
| Cc1nc(CN2CCCn3nc(CNC(=O)C4CCC4)cc3C2)co1 | 3.26% |
| CCCc1ccc(CN2CCN(C(=O)CC(C)C)[C@@H]3CS(=O)(=O)C[C@@H]32)o1 | 5.31% |
| O=C(NC1CCOC1)c1cccc(S(=O)(=O)NCCCc2ncc[nH]2)c1 (centres undefined) | -2.26% |
| Cc1cnc(C(=O)N2CCCC(c3nccn3Cc3cscn3)C2)cn1 (centres undefined) | -7.92% |
| OC1(CN2CCCCC2)CCN(c2cc(C(F)(F)F)ccn2)C1 (centres undefined) | -2.22% |
| COc1cccc(Cn2cc(C3=CCN(CC(=O)N(C)C)CC3)cn2)c1 | -13.1% |
| CCN1CC(C(=O)N2CCN(c3nsc4ccccc34)CC2)CCC1=O (centres undefined) | 16.2% |
| CCC1(C(=O)O)CCCN(C(=O)c2ccc(N3CCN(C)CC3)cc2)C1 (centres undefined) | -2.35% |
| O=S1(=O)COCCN1Cc1ccc(F)cc1Cl | 14.7% |
| CC(C)Cc1ncc2c(n1)CN(c1nc3ccccc3cc1CO)C2 | 1.18% |
| CCCC(=O)Nc1cccc(C(=O)N(C)CCCC2CCCO2)c1 (centres undefined) | 1.03% |
| NC(=O)c1cccc(CC2CCN(C(=O)CCCN3CCOCC3)C2)c1 (centres undefined) | -11.3% |
| CN1CCC(c2ncc3c(n2)CCN(C(=O)CC2C=CCC2)C3)CC1 (centres undefined) | 1.68% |

| Compound | cytotoxicity at 10 µM |
| --- | --- |
| CC(C)OCCN1CCN(C(C)c2nc(C3CC3)no2)CC1 (centres undefined) | 2.07% |
| CC(C)c1nc(C2CCCN2Cc2nnc(C3CCC3)o2)no1 (centres undefined) | -15.6% |
| Cc1nc(CNC(=O)NCC(O)c2ccc(F)cc2)cs1 (centres undefined) | -10.4% |
| Cn1cc(C(=O)N2CCSc3ccccc32)ccc1=O | -22.9% |
| Cc1cnn(C2CCCN(C(=O)CCc3cscn3)C2)c1 (centres undefined) | -12.9% |
| O=C(NCCN1CCCC1)C1(c2ccc(Cl)cc2)CCOCC1 | -2.16% |
| CCc1ccc(C(=O)N2CCCC(n3nc(C)nc3C)C2)o1 (centres undefined) | -7.8% |
| c1ccc(-c2nc(CNCCn3cccn3)cs2)nc1 | -21.1% |
| CCN1CCN(C2CCN(Cc3nc(C4CC4)no3)CC2)C1=O | -2.69% |
| COc1cccc2cc(CNC(=O)N3CCOC(C)(C)C3)oc12 | -14.8% |
| CN1CCOC(CNCc2coc(-c3cccc(Cl)c3)n2)C1 (centres undefined) | -15.9% |
| Cc1cnn(C2CCCN(C(=O)Cc3n[nH]c4ccccc34)C2)c1 (centres undefined) | -6.8% |
| O=C(NCCN1CCCCCC1=O)c1ccc(=O)[nH]n1 | -19.3% |
| NC(=O)NC(=O)CCN1CCN(c2nccs2)CC1 | -33.6% |
| COc1ncccc1C(=O)N1CCC(Nc2ccc(C)nn2)CC1 | -18.1% |
| CCN1CCN(C(=O)NCc2cccnc2-n2cccn2)CC1 | -7.97% |
| COc1ncccc1CNC(=O)c1ccco1 | -8.48% |
| c1cncc(-c2noc(CN3CCCCC3Cn3cccn3)n2)c1 (centres undefined) | -2.42% |
| Cc1cc(CN(C)C(=O)c2ccc(OCC(F)(F)F)nc2)no1 | -6.19% |
| Cc1nn(C)c(N(C)C)c1CNCc1ccccc1Cn1cccn1 | -8.06% |
| Cc1cnn(CC2CCCCN2CC(=O)Nc2nc(C)cs2)c1 (centres undefined) | 0.109% |

| Compound | cytotoxicity at 10 µM |
| --- | --- |
| COc1ccc(CNC(=O)NCCCNS(C)(=O)=O)cc1OC | -10.6% |
| CC(=O)Nc1nc(C(=O)NCc2ccc(N3CCCCC3)cc2)cs1 | -2.75% |
| O=C(CCNc1ncccn1)N1CCCN(c2nccs2)CC1 | -14.3% |
| CC(Cn1cccn1)NCc1csc(Cc2ccccc2)n1 (centres undefined) | -8.15% |
| COc1cc(C(=O)N2CCCC(c3cc(C)[nH]n3)C2)cc(OC)c1C (centres undefined) | -10.5% |
| Cc1ccc(OCCCC(=O)NC(C)c2nnc3n2CCC3)cc1 (centres undefined) | -15% |
| Cc1cnc(C(=O)NCc2cccnc2OC(C)C)cn1 | -23.4% |
| O=C1COc2c(cccc2C(=O)N2CCCC2Cn2cccn2)N1 (centres undefined) | -4.47% |
| Cc1ccc(CC(=O)N2CCCC(c3cc(C)[nH]n3)C2)cn1 (centres undefined) | -7.2% |
| CCc1ncc(C(=O)N2CCCCC2Cn2cccn2)s1 (centres undefined) | -2.48% |
| Cc1ncc2c(n1)CN(Cc1nc3ccccc3o1)CC2 | -0.602% |
| CCc1nc(C2CCCN2C(=O)C2=COCC2)no1 (centres undefined) | 8.64% |
| CC(c1cccc(S(N)(=O)=O)c1)N(C)CCc1ccccc1 (centres undefined) | -12% |
| Cc1nc(CN2CCN(CC(=O)Nc3c(C)cccc3C)CC2)no1 | -3.1% |
| CC(C)c1nnc2n1CCN(CC(=O)Nc1nncs1)C2 | -4.02% |
| Cc1cccc(-c2noc(C)c2C(=O)NC2CCCOC2)c1 (centres undefined) | 5.2% |
| CN(C)Cc1cc(=O)n2c(n1)CN(C(=O)Cc1ccsc1)CCC2 | -4.43% |
| CCOCC1CN(S(=O)(=O)N(C)C)Cc2cnn(C)c21 (centres undefined) | -4.2% |
| CN(C)C(=O)CN1C[C@H]2CC[C@@H](C1)N(Cc1ccc3nsnc3c1)C2 | 2.3% |
| COC(=O)Cn1c(=O)[nH]c2cn(-c3cccc(Cl)c3)c(=O)n21 | -1.39% |
| Cc1nc(C(C)n2cc3[nH]cccc-3c2=O)cs1 (centres undefined) | -3.13% |
